# Measured values from ChEMBL document CHEMBL5058577, “EUbOPEN Chemogenomics Library 2 (Multiplex)” (2022).
# System: U2OS
# Assay: Multiplex assay against U2OS
# Type: toxicity, cell-based
# Details: human
# Outline: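 At seeding, live cells were stained with Hoechst33342, BioTracker Green Microtubule Cytoskeleton Dye, MitoTracker Red and Annexin V Alexa Fluor 680. After compound addition they were imaged on a CQ1 microscope at 37°C and 5% CO2, and CellPathfinder machine-learning gating sorted them into Hoechst high-intensity objects or normal cells, with normal cells further split into healthy, pyknosed or fragmented nuclei and pyknosed cells into mitotic or apoptotic. Tubulin, mitochondrial-mass and membrane-permeability phenotypes are given as per cents of cells with healthy nuclei.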
# [1] = 12 h, 1 µM, compound concentration 1 uM, replicate 1
# [2] = 12 h, 1 µM, compound concentration 1 uM, replicate 2
# [3] = 12 h, 10 µM, compound concentration 10 uM, replicate 1
# [4] = 12 h, 10 µM, compound concentration 10 uM, replicate 2
# [5] = 24 h, 1 µM, compound concentration 1 uM, replicate 1
# [6] = 24 h, 1 µM, compound concentration 1 uM, replicate 2
# [7] = 24 h, 10 µM, compound concentration 10 uM, replicate 1
# [8] = 24 h, 10 µM, compound concentration 10 uM, replicate 2
# [9] = 48 h, 1 µM, compound concentration 1 uM, replicate 1
# [10] = 48 h, 1 µM, compound concentration 1 uM, replicate 2
# [11] = 48 h, 10 µM, compound concentration 10 uM, replicate 1
# [12] = 48 h, 10 µM, compound concentration 10 uM, replicate 2
smiles,measurement,setting,value
C[C@H](N)COC(=O)[C@@H](CCCCN)NC(=O)Cc1c(-c2ccc3ccccc3c2)[nH]c2c1ccc1ccccc12,Population Apoptotic (%),[1],73%
same,Population Fragmented Nuclei (%),[1],26%
same,Population Healthy Nuclei (%),[1],66%
same,Population Hoechst High Intensity Objects (%),[1],3%
same,Population Membrane Permeable-Phenotype (%),[1],6%
same,Population Mitochondria Different-Phenotype (%),[1],3%
same,Population Mitotic Cells (%),[1],26%
same,Population Normal (%),[1],96%
same,Population Pyknosed Nuclei (%),[1],6%
same,Population Tubulin-Different-Phenotype (%),[1],3%
same,Total Cell Count,[1],244
same,Population Apoptotic (%),[2],75%
same,Population Fragmented Nuclei (%),[2],14%
same,Population Healthy Nuclei (%),[2],78%
same,Population Hoechst High Intensity Objects (%),[2],0%
same,Population Membrane Permeable-Phenotype (%),[2],4%
same,Population Mitochondria Different-Phenotype (%),[2],2%
same,Population Mitotic Cells (%),[2],25%
same,Population Normal (%),[2],99%
same,Population Tubulin-Different-Phenotype (%),[2],4%
same,Total Cell Count,[2],128
same,Population Apoptotic (%),[3],78%
same,Population Fragmented Nuclei (%),[3],23%
same,Population Healthy Nuclei (%),[3],69%
same,Population Hoechst High Intensity Objects (%),[3],2%
same,Population Membrane Permeable-Phenotype (%),[3],5%
same,Population Mitochondria Different-Phenotype (%),[3],1%
same,Population Mitotic Cells (%),[3],21%
same,Population Normal (%),[3],97%
same,Population Pyknosed Nuclei (%),[3],7%
same,Population Tubulin-Different-Phenotype (%),[3],3%
same,Total Cell Count,[3],279
same,Population Apoptotic (%),[4],50%
same,Population Fragmented Nuclei (%),[4],24%
same,Population Healthy Nuclei (%),[4],73%
same,Population Hoechst High Intensity Objects (%),[4],0%
same,Population Membrane Permeable-Phenotype (%),[4],17%
same,Population Mitochondria Different-Phenotype (%),[4],3%
same,Population Mitotic Cells (%),[4],50%
same,Population Normal (%),[4],100%
same,Population Pyknosed Nuclei (%),[4],1%
same,Population Tubulin-Different-Phenotype (%),[4],5%
same,Total Cell Count,[4],106
same,Population Apoptotic (%),[5],83%
same,Population Fragmented Nuclei (%),[5],22%
same,Population Healthy Nuclei (%),[5],68%
same,Population Hoechst High Intensity Objects (%),[5],2%
same,Population Membrane Permeable-Phenotype (%),[5],3%
same,Population Mitochondria Different-Phenotype (%),[5],1%
same,Population Mitotic Cells (%),[5],16%
same,Population Normal (%),[5],97%
same,Population Pyknosed Nuclei (%),[5],8%
same,Population Tubulin-Different-Phenotype (%),[5],2%
same,Total Cell Count,[5],292
same,Population Apoptotic (%),[6],90%
same,Population Fragmented Nuclei (%),[6],16%
same,Population Healthy Nuclei (%),[6],77%
same,Population Hoechst High Intensity Objects (%),[6],1%
same,Population Membrane Permeable-Phenotype (%),[6],6%
same,Population Mitotic Cells (%),[6],10%
same,Population Normal (%),[6],98%
same,Population Pyknosed Nuclei (%),[6],5%
same,Population Tubulin-Different-Phenotype (%),[6],3%
same,Total Cell Count,[6],170
same,Population Apoptotic (%),[7],81%
same,Population Fragmented Nuclei (%),[7],19%
same,Population Healthy Nuclei (%),[7],73%
same,Population Hoechst High Intensity Objects (%),[7],2%
same,Population Membrane Permeable-Phenotype (%),[7],5%
same,Population Mitochondria Different-Phenotype (%),[7],1%
same,Population Mitotic Cells (%),[7],18%
same,Population Normal (%),[7],97%
same,Population Pyknosed Nuclei (%),[7],6%
same,Population Tubulin-Different-Phenotype (%),[7],2%
same,Total Cell Count,[7],337
same,Population Apoptotic (%),[8],100%
same,Population Fragmented Nuclei (%),[8],17%
same,Population Healthy Nuclei (%),[8],79%
same,Population Membrane Permeable-Phenotype (%),[8],11%
same,Population Mitochondria Different-Phenotype (%),[8],3%
same,Population Mitotic Cells (%),[8],0%
same,Population Pyknosed Nuclei (%),[8],2%
same,Population Tubulin-Different-Phenotype (%),[8],6%
same,Total Cell Count,[8],142
same,Population Apoptotic (%),[9],79%
same,Population Fragmented Nuclei (%),[9],16%
same,Population Healthy Nuclei (%),[9],78%
same,Population Hoechst High Intensity Objects (%),[9],1%
same,Population Membrane Permeable-Phenotype (%),[9],2%
same,Population Mitochondria Different-Phenotype (%),[9],2%
same,Population Mitotic Cells (%),[9],20%
same,Population Normal (%),[9],98%
same,Population Pyknosed Nuclei (%),[9],5%
same,Population Tubulin-Different-Phenotype (%),[9],2%
same,Total Cell Count,[9],440
same,Population Apoptotic (%),[10],73%
same,Population Fragmented Nuclei (%),[10],17%
same,Population Healthy Nuclei (%),[10],73%
same,Population Hoechst High Intensity Objects (%),[10],2%
same,Population Membrane Permeable-Phenotype (%),[10],3%
same,Population Mitochondria Different-Phenotype (%),[10],4%
same,Population Mitotic Cells (%),[10],26%
same,Population Normal (%),[10],97%
same,Population Pyknosed Nuclei (%),[10],8%
same,Population Tubulin-Different-Phenotype (%),[10],1%
same,Total Cell Count,[10],231
same,Population Apoptotic (%),[11],90%
same,Population Fragmented Nuclei (%),[11],14%
same,Population Healthy Nuclei (%),[11],74%
same,Population Hoechst High Intensity Objects (%),[11],4%
same,Population Membrane Permeable-Phenotype (%),[11],6%
same,Population Mitochondria Different-Phenotype (%),[11],1%
same,Population Mitotic Cells (%),[11],9%
same,Population Normal (%),[11],95%
same,Population Pyknosed Nuclei (%),[11],10%
same,Population Tubulin-Different-Phenotype (%),[11],2%
same,Total Cell Count,[11],505
same,Population Fragmented Nuclei (%),[12],16%
same,Population Healthy Nuclei (%),[12],77%
same,Population Membrane Permeable-Phenotype (%),[12],16%
same,Population Mitochondria Different-Phenotype (%),[12],2%
same,Population Mitotic Cells (%),[12],10%
same,Population Pyknosed Nuclei (%),[12],5%
same,Population Tubulin-Different-Phenotype (%),[12],6%
same,Total Cell Count,[12],184
